Active and inactive are the calls of the source.
Tests used:
Schistosoma mansoni [1] = assay: Antischistosomal activity against Schistosoma mansoni Puerto-Rican schistosomula assessed as inhibition of parasite motility at 50 uM measured after 72 hrs; assay type: functional, organism-based
Procedure, shortened: (§1)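 Mechanically transformed schistosomula, 120 per well, incubated with compound at 37°C, 5% CO2 for 72 h, at single concentrations (10, 50 µM) or two-fold titrations (0.313–10 µM). Controls were auranofin 10 µM and 0.625% DMSO. Motility and phenotype were scored by automated high-content imaging, and EC50 was taken from two or three replicate titrations.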

Schistosoma mansoni [2] = assay: Antischistosomal activity against adult stage of Schistosoma mansoni assessed as cessation of worm motility at 6.25 to 12.5 uM measured after 72 hrs; assay type: functional, organism-based; conditions: dose 6.25-12.5 µM
Procedure, shortened: (§2)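 7-week adult worm pairs, 1–3 pairs per well in duplicate, in DMEM with 10% FCS, L-glutamine and antibiotics, incubated 72 h at 37°C, 5% CO2. Concentrations were 0.78–50 µM in 0.5% DMSO, with some titrations at 0.0095–10 or 0.0095–5 µM. Controls were 0.5% DMSO and praziquantel 10 µM. Motility was measured by digital image analysis, and eggs were collected, formalin-fixed and counted.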

Schistosoma mansoni [3] = assay: Antischistosomal activity against adult stage of Schistosoma mansoni assessed as cessation of worm motility at 0.0095 to 10 uM measured after 72 hrs; assay type: functional, organism-based; conditions: dose 0.0095-10 µM; procedure, shortened: as §2
[4] = Genotoxicity against human TK6 cells assessed as […] in micronuclei formation at 0.5 to 2 uM measured after 24 hrs; assay type: toxicity, cell-based; conditions: tk6, 24 h, dose 0.5-2 µM
Procedure, shortened: (§3)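 TK6 cells, about 2×10^5/ml in RPMI with 10% horse serum, treated 24 h without recovery at 0.5, 2 and 4 µM. Controls were 1% DMSO, MMS 45.4 µM and carbendazim 8.4 µM. Cells were fixed, permeabilized and stained for γH2AX, p53 and DRAQ5, then imaged by flow cytometry. Micronuclei were scored by neural network as %MNi in mononucleated cells. Biomarkers were expressed as fold change, with 1.5-fold as cut-off. Three experiments.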

TK6 [5] = assay: Induction of cell cycle arrest in human TK6 cells assessed as accumulation of cells at G2/M phase at 2 to 4 uM; assay type: toxicity, cell-based; conditions: tk6, 4 µM, dose 2-4 µM
[6] = Genotoxicity against human TK6 cells assessed as induction of DNA damage by measuring gammaH2AX level at 0.5 to 4 uM measured after 24 hrs; assay type: toxicity, cell-based; conditions: tk6, 24 h, dose 0.5-4 µM; procedure, shortened: as §3
[7] = Genotoxicity against human TK6 cells assessed as induction of DNA damage by measuring nuclear p53 content at 0.5 to 4 uM measured after 24 hrs; assay type: toxicity, cell-based; conditions: tk6, 24 h, dose 0.5-4 µM; procedure, shortened: as §3
Schistosoma mansoni [8] = assay: Antischistosomal activity against juvenile stage of Schistosoma mansoni assessed as parasite death at 1.25 to 10 uM measured after 72 hrs by PI staining based analysis; assay type: functional, organism-based; conditions: dose 1.25-10 µM
Procedure, shortened: (§4)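 Juvenile worms, 20–25 per well, exposed to 10–0.156 µM for 72 h at 37°C, 5% CO2. Controls were 1.25% DMSO, and PZQ and AUR at 15 µM. Motility and phenotype were scored on an adapted WHO-TDR 0–4 scale. Viability was measured by 15 min staining with 2 µg/ml propidium iodide, imaged, and reported as the percentage of PI-positive worms per well.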

Schistosoma mansoni [9] = assay: Antischistosomal activity against adult stage of Schistosoma mansoni assessed as inhibition of oviposition at 0.0095 to 10 uM measured after 72 hrs; assay type: functional, organism-based; conditions: dose 0.0095-10 µM; procedure, shortened: as §2
Schistosoma mansoni [10] = assay: Antischistosomal activity against Schistosoma mansoni assessed as parasite death at 10 to 50 uM measured after 48 hrs; assay type: functional, organism-based; conditions: dose 10-50 µM
Procedure, shortened: (§5)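 Miracidia hatched from eggs by light exposure in artificial river water, then washed in CBSS. Set up in CBSS with compound, usually 0.5, 2, 5, 10 and 50 µM, in duplicate, with 1% DMSO as negative control. After 48 h at 26°C, dead, fully transformed and partially transformed larvae were counted.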

Schistosoma mansoni [11] = assay: Antischistosomal activity against Schistosoma mansoni assessed as inhibition of miracidial to sporocyst transformation measured after 48 hrs; assay type: functional, organism-based; conditions: dose 0.5-5 µM, DDE = dose-dependent effect; procedure, shortened: as §5
Schistosoma mansoni [12] = assay: Antischistosomal activity against juvenile stage of Schistosoma mansoni assessed as increased granularity with reduced movement at 0.156 uM measured after 72 hrs by PI staining based analysis; assay type: functional, organism-based; procedure, shortened: as §4
[13] = Genotoxicity against human TK6 cells assessed as […] in micronuclei formation at 4 uM measured after 24 hrs; assay type: toxicity, cell-based; conditions: tk6, 24 h; procedure, shortened: as §3
TK6 [14] = assay: Cytotoxicity against human TK6 cells assessed as increase in mitotic arrest at 4 uM measured after 24 hrs; assay type: toxicity, cell-based; conditions: tk6, 24 h
[15] = Drug uptake in cytoplasm of human TK6 cells by fluorescence based analysis; assay type: ADME, subcellular
Procedure, shortened: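 Compound autofluorescence was recorded alongside γH2AX and p53 during imaging flow cytometry of TK6 cells treated for 24 h at 0.5–4 µM and fixed with lysis solution.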

Schistosoma mansoni [16] = assay: Antischistosomal activity against adult stage of Schistosoma mansoni assessed as inhibition of oviposition at 0.0024 to 10 uM measured after 72 hrs; assay type: functional, organism-based; conditions: dose 0.0095-10 µM, in the assay text read “0.0095 to 10 uM” for “0.0024 to 10 uM”; procedure, shortened: as §2
Schistosoma japonicum [17] = assay: Antischistosomal activity against adult stage of Schistosoma japonicum assessed as inhibition of parasite motility at 100 nM measured after 48 hrs by microscopic method; assay type: functional, organism-based
Procedure, shortened: (§6)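 Adult males (Egyptian isolate for S. haematobium, hamster-derived; Philippine isolate for S. japonicum, mouse-derived), about 5 per well in Basch 169 medium with antibiotics and 4% FBS, acclimated overnight at 37°C, 5% CO2. Compound added at 100 nM final in DMSO. Shape, density and motility scored by microscope with constrained descriptors at 5, 24, 48 and 72 h. Triplicate, sometimes duplicate.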

Schistosoma haematobium = assay: Antischistosomal activity against Schistosoma haematobium assessed as inhibition of parasite movement at 100 nM measured after 24 to 72 hrs by microscopic method; assay type: functional, organism-based; conditions: time 24-72 hrs; procedure, shortened: as §6
Schistosoma japonicum [18] = assay: Antischistosomal activity against adult stage of Schistosoma japonicum assessed as inhibition of parasite motility at 100 nM measured after 24 to 72 hrs by microscopic method; assay type: functional, organism-based; conditions: time 24-72 hrs; procedure, shortened: as §6
Schistosoma japonicum [19] = assay: Antischistosomal activity against adult stage of Schistosoma japonicum assessed as parasite death at 100 nM measured after 72 hrs by microscopic method; assay type: functional, organism-based; procedure, shortened: as §6
Schistosoma mansoni [20] = assay: Antischistosomal activity against adult stage of Schistosoma mansoni assessed as cessation of worm motility at 3.15 uM measured after 72 hrs; assay type: functional; procedure, shortened: as §2
Schistosoma mansoni [21] = assay: Antischistosomal activity against adult stage of Schistosoma mansoni assessed as inhibition of in vitro laid eggs production at 12.5 uM measured after 72 hrs; assay type: functional, organism-based; procedure, shortened: as §2
Schistosoma mansoni [22] = assay: Antischistosomal activity against adult stage of Schistosoma mansoni assessed as absence of body/gut movement, plate detachment and severe damage to the tegument at 25 to 50 uM measured after 72 hrs; assay type: functional, organism-based; conditions: dose 25-50 µM; procedure, shortened: as §2
Schistosoma mansoni [23] = assay: Antischistosomal activity against Schistosoma mansoni Puerto-Rican schistosomula assessed as inhibition of parasite motility measured after 72 hrs; assay type: functional, organism-based; procedure, shortened: as §1
Schistosoma mansoni [24] = assay: Antischistosomal activity against Schistosoma mansoni Puerto-Rican schistosomula assessed as phenotypic changes measured after 72 hrs; assay type: functional, organism-based; procedure, shortened: as §1
Schistosoma mansoni [25] = assay: Antischistosomal activity against adult stage of Schistosoma mansoni assessed as inhibition of parasite motility measured after 72 hrs; assay type: functional, organism-based; procedure, shortened: as §2
[26] = Cytotoxicity against human HepG2 cells assessed as reduction in cell viability incubated for 24 hrs by MTT assay; assay type: toxicity, cell-based
Procedure, shortened: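 HepG2 seeded at 2×10^4 cells/well, then after 24 h exposed to 1–200 µM (seven concentrations) for 24 h at 37°C. Controls were 1.25% DMSO and 1% Triton X-100. MTT absorbance was read at 570 nm. Triplicates in three experiments; CC50 by non-linear regression of normalized log-dose curves.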

[27] = Cytotoxicity against human HepG2 cells assessed as reduction in cell viability incubated for 72 hrs by MTT assay; assay type: toxicity, cell-based
[28] = Selectivity index, ratio of CC50 for human HepG2 cells measured after 72 hrs to EC50 for antischistosomal activity against Schistosoma mansoni Puerto-Rican schistosomula measured after 72 hrs; assay type: toxicity; conditions: read-out: Ratio CC50/EC50
[29] = Selectivity index, ratio of CC50 for human HepG2 cells measured after 72 hrs to EC50 for antischistosomal activity against adult stage of Schistosoma mansoni measured after 72 hrs; assay type: toxicity; conditions: read-out: Ratio CC50/EC50

For `Clc1ccc(Nc2nc3ccc(N4CCCC4)cc3nc2Nc2ccc(Cl)c(Cl)c2)cc1Cl`, the Activity (Schistosoma mansoni [1]) was “Active”.
In the case of `COC(=O)c1ccc(Nc2nc3ccc([N+](=O)[O-])cc3nc2Nc2ccc(C(=O)OC)cc2)cc1`, the Activity (Schistosoma mansoni [2]) is reported as “Active”.
With `Cc1ccc(Nc2nc3ccccc3nc2Nc2ccc(C)c(C)c2)cc1C` the Activity (Schistosoma mansoni [2]) was “Active”.
In the case of `O=[N+]([O-])c1ccc2nc(Nc3ccc(Cl)c(Cl)c3)c(Nc3ccc(Cl)c(Cl)c3)nc2c1`, the Activity (Schistosoma mansoni [2]) is reported as “Active”, the Activity (Schistosoma mansoni [3]) is reported as “Active” and the Activity [4] is reported as “Non-Toxic”. For the same compound, the Activity (TK6 [5]) was “Toxic”, the Activity [6] was “Non-Toxic” and the Activity [7] was “Non-Toxic”. For the same compound, the Activity (Schistosoma mansoni [8]) was “Active”, the Activity (Schistosoma mansoni [9]) was “Active” and the Activity (Schistosoma mansoni [10]) was “Active”. For the same compound, the Activity (Schistosoma mansoni [11]) was “Dde”, the Activity (Schistosoma mansoni [12]) was “Active” and the Activity [13] was “Toxic”. For the same compound, the Activity (TK6 [14]) was “Toxic”, the Drug uptake [15] was “Active” and the Activity (Schistosoma mansoni [16]) was “Active”. The Activity (Schistosoma japonicum [17]) was “Active”.
In the case of `O=[N+]([O-])c1ccc2nc(Nc3cccc(C(F)(F)F)c3)c(Nc3cccc(C(F)(F)F)c3)nc2c1`, the Activity (Schistosoma haematobium) is reported as “Active” and the Activity (Schistosoma japonicum [17]) is reported as “Active”.
For `O=[N+]([O-])c1ccc2nc(Nc3ccc(Cl)cc3)c(Nc3ccc(Cl)cc3)nc2c1`, the Activity (Schistosoma japonicum [17]) was “Active”.
For `O=[N+]([O-])c1ccc2nc(Nc3ccc(C(F)(F)F)cc3)c(Nc3ccc(C(F)(F)F)cc3)nc2c1`, the Activity (Schistosoma japonicum [18]) was “Active”, the Activity (Schistosoma haematobium) was “Active” and the Activity (Schistosoma japonicum [19]) was “Active”.
For `O=C(C1CCCCC1)N1CC(=O)N2CCc3ccccc3C2C1` (stereo not drawn), the Activity (Schistosoma mansoni [3]) was “Active”, the Activity (Schistosoma mansoni [9]) was “Active” and the Activity (Schistosoma mansoni [16]) was “Active”.
With `O=[N+]([O-])c1ccc2nc(Nc3cc(F)cc(C(F)(F)F)c3)c(Nc3cc(F)cc(C(F)(F)F)c3)nc2c1` the Activity (Schistosoma mansoni [16]) was “Active”.
In the case of `O=[N+]([O-])c1ccc2nc(Nc3ccccc3)c(Nc3ccccc3)nc2c1`, the Activity (Schistosoma mansoni [2]) is reported as “Active” and the Activity (Schistosoma mansoni [20]) is reported as 100%.
With `O=[N+]([O-])c1ccc2nc(Nc3cccc(Cl)c3)c(Nc3cccc(Cl)c3)nc2c1` the Activity (Schistosoma japonicum [17]) was “Active”.
With `c1ccc(/N=c2\sc3ccccc3s\c2=N\c2ccccc2)cc1` the Activity (Schistosoma mansoni [21]) was “Active” and the Activity (Schistosoma mansoni [22]) was “Active”.
With `Cc1cccc(Nc2nc3ccc([N+](=O)[O-])cc3nc2Nc2cccc(C)c2)c1` the Activity (Schistosoma mansoni [2]) was “Active”.
With `Brc1ccc(Nc2nc3ccccc3nc2Nc2ccc(Br)cc2)cc1` the EC50 (Schistosoma mansoni [23]) was 1.21 µM, the EC50 (Schistosoma mansoni [24]) was 3.67 µM and the EC50 (Schistosoma mansoni [25]) was 0.162 µM. The CC50 at 24 h [26] was 7.12 µM, the CC50 at 72 h [27] was 4.64 µM and the selectivity ratio at 72 h [28] was 1.9. For the same compound, the selectivity ratio at 72 h [29] was 28.6.
For `FC(F)(F)c1cccc(Nc2nc3ccccc3nc2Nc2cccc(C(F)(F)F)c2)c1`, the Activity (Schistosoma mansoni [2]) was “Active” and the Activity (Schistosoma mansoni [20]) was 100%.
With `O=[N+]([O-])c1ccc2nc(Nc3cc(C(F)(F)F)ccc3F)c(Nc3cc(C(F)(F)F)ccc3F)nc2c1` the Activity (Schistosoma japonicum [18]) was “Active”, the Activity (Schistosoma haematobium) was “Active” and the Activity (Schistosoma mansoni [16]) was “Active”. The Activity (Schistosoma japonicum [19]) was “Active”.

— ChEMBL document CHEMBL5154639, “Anti-schistosomal activities of quinoxaline-containing compounds: From hit identification to lead optimisation” (Eur J Med Chem, 2021)
